The record followed here is ChEMBL document CHEMBL4007450, “Development of 1,2,4-Oxadiazoles as Potent and Selective Inhibitors of the Human Deacetylase Sirtuin 2: Structure-Activity Relationship, X-ray Crystal Structure, and Anticancer Activity” (J Med Chem, 2017).

SMILES strings stand for the structures. Active and inactive are the calls of the source. No cut-off for these calls is given here.

The subject of test [1] is U-937. Briefly: Effect on cell cycle arrest in human U937 cells at 25 uM after 48 hrs by propidium iodide staining-based FACS analysis. Format: functional. On the technique in general: A flow cytometer gives signals particle by particle.
In test [2] the target is T1, NAD-dependent protein deacetylase sirtuin-2 (Homo sapiens) (UniProt Q8IXJ6).
T1 sequence (whole entry): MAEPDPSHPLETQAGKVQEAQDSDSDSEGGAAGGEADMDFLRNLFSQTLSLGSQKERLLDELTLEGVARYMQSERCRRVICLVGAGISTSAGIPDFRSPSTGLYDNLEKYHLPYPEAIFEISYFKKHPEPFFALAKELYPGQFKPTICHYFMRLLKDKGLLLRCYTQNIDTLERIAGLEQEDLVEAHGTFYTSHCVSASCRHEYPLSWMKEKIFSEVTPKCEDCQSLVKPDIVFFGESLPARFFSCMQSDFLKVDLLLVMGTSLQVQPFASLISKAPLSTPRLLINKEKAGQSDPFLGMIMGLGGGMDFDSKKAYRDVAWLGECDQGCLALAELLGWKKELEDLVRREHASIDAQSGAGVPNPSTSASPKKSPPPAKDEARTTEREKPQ
Briefly: Inhibition of human N-terminal His6-SUMO-tagged SIRT2 catalytic domain (43 to 356 residues) deacetylase activity expressed in Escherichia coli using alpha-tubulin-acetylLys40 peptide as substrate at 100 uM after 45 mins in presence of NAD+ by pNCA/GDH-based microplate spectrophotometric analysis. The method in brief:
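Continuous coupled assay: Sirt2 product nicotinamide is converted by pNCA/GDH, and NADPH oxidation is read at 340 nm. Compounds were tested at 10 and 100 μM. Background was taken without peptide or NAD+.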

For test [3], the system named is U-937. Briefly: Cell cycle arrest in human U937 cells assessed as accumulation at G2/M phase at 25 uM after 48 hrs by propidium iodide staining-based FACS analysis. Format: functional.
Test [4] deals with T2, NAD-dependent protein deacetylase sirtuin-2 (Homo sapiens, UniProt Q8IXJ6).
T2 sequence (Q8IXJ6 whole entry): T1 sequence (whole entry)

Test [5] deals with T3, NAD-dependent protein deacetylase sirtuin-3, mitochondrial (Homo sapiens) (UniProt Q9NTG7).
T3 sequence (whole entry): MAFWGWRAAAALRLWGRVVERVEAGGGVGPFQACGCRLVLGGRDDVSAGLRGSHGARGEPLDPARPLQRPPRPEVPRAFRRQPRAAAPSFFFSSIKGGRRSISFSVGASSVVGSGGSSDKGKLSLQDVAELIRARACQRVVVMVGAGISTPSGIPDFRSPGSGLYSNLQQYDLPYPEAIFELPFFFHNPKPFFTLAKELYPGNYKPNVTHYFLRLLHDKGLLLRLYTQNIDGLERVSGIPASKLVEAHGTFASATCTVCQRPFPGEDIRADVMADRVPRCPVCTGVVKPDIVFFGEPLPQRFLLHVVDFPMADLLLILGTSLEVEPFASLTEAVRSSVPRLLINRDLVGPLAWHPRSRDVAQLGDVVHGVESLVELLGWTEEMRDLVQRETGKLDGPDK
Kind of test: Inhibition of human SIRT3 (114 to 380 residues) activity expressed in Escherichia coli using AceCS2 peptide as substrate up to 100 uM after 45 mins in presence of NAD+ by pNCA/GDH-based microplate spectrophotometric analysis. The method in brief: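 Same pNCA/GDH-coupled 340 nm NADPH read-out as the Sirt2 assay, using 20 mM Na-phosphate pH 7.8 with 3% DMSO at 20 °C for 45 min. Sirt3 (114-380) was used at 5 µM with AceCS2 peptide TRSGacKVMR as substrate. Inhibitors were tested up to 100 µM.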

Test [6] has as its target NAD-dependent protein deacylase sirtuin-5, mitochondrial (Homo sapiens) (UniProt Q9NXA8). Kind of test: Inhibition of human SIRT5 (34 to 302 residues) desuccinylase activity expressed in Escherichia coli using peptide as substrate up to 100 uM after 45 mins in presence of NAD+ by pNCA/GDH-based microplate spectrophotometric analysis.
For test [7] the target is unchanged. Kind of test: Inhibition of human SIRT5 (34 to 302 residues) deacetylase activity expressed in Escherichia coli using Prx1 peptide as substrate up to 100 uM after 45 mins in presence of NAD+ by pNCA/GDH-based microplate spectrophotometric analysis.
The target of test [8] is T4, NAD-dependent protein deacetylase sirtuin-1 (Homo sapiens) (UniProt Q96EB6).
T4 sequence (whole entry): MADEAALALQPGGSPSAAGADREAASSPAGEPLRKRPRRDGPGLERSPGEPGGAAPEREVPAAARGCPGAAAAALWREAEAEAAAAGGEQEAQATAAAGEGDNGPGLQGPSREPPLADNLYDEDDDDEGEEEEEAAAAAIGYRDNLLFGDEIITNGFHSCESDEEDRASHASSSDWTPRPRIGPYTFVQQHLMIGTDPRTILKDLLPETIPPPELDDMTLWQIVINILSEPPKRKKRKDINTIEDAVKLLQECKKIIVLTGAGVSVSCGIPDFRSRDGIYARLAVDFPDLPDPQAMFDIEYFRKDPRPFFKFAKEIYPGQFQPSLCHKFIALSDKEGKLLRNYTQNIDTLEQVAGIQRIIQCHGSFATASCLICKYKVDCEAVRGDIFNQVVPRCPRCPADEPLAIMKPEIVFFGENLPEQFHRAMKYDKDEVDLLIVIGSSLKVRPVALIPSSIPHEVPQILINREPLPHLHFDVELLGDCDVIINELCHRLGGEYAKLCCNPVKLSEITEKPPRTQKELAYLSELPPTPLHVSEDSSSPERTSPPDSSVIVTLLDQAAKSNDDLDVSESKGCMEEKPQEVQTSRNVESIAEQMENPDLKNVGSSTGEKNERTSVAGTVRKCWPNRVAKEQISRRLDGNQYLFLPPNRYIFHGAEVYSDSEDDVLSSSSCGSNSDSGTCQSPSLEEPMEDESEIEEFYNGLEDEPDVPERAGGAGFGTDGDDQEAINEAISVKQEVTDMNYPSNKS
Kind of test: Inhibition of human full length SIRT1 activity expressed in Escherichia coli using p53 peptide as substrate up to 100 uM after 45 mins in presence of NAD+ by pNCA/GDH-based microplate spectrophotometric analysis. In a few lines: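 Full-length Sirt1 at 2 µM with p53 peptide RHKacKLMFK as substrate. Activity was measured in the same coupled pNCA/GDH mix as for Sirt2 (α-ketoglutarate, NADPH, Na-phosphate pH 7.8, 3% DMSO), following NADPH oxidation at 340 nm at 20 °C for 45 min. Compounds were tested up to 100 µM.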

Chain of NAD-dependent protein deacylase sirtuin-5, mitochondrial (Homo sapiens) (Q9NXA8 37-310 limits assumed): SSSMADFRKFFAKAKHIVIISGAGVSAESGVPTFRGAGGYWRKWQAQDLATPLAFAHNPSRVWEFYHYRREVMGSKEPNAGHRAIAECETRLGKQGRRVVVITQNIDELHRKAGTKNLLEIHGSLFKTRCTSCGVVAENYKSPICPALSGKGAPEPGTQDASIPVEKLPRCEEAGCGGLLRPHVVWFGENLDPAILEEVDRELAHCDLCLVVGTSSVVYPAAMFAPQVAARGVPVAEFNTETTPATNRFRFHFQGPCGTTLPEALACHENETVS

For the molecule `BrCCCc1nc(-c2ccccc2)no1`, in test [1], the result was inactive. Same read-out and setting: then `COC(=O)c1nc(-c2ccc(Br)cc2)no1`, with “inactive”. In the case of `Cc1ccc(-c2noc(CCCBr)n2)cc1`, the inhibition entry in test [2] was “Active”. In addition, in test [1], the outcome was inactive. With `c1cncc(-c2noc(CN3CCCCC3)n2)c1`, in test [1], the outcome was inactive.

With `BrCCCc1nc(-c2ccccc2Br)no1`, in test [3], the outcome was Active. As for `Clc1cccc(-c2noc(CCCBr)n2)c1`, the result in test [1] was inactive. In the case of `Clc1ccccc1-c1noc(CN2CCCCC2)n1`, the outcome in test [1] was inactive.

In the case of `BrCCCCc1nc(-c2ccc(Br)cc2)no1`, the IC50 (usually the concentration needed to halve the response being measured) in test [4] was 2.6 µM. For the same molecule, in test [1], the result was inactive.

As for `Clc1ccccc1-c1noc(CCCBr)n1`, in test [3], the outcome was Active.

As for `O=[N+]([O-])c1ccc(-c2noc(CN3CCCC3)n2)cc1`, the inhibition entry in test [2] is “inactive”. Also, the outcome in test [1] was inactive.

With `O=[N+]([O-])c1ccc(-c2noc(CCCBr)n2)cc1`, the inhibition result in test [2] is “Active”. In test [4], this molecule displayed an IC50 of 6.6 µM. In addition, the outcome in test [1] was inactive. With `c1ccc(-c2noc(CN3CCCCC3)n2)cc1`, the result in test [1] was inactive.

As for `Clc1ccc(-c2noc(CN3CCCCCC3)n2)cc1`, the inhibition entry in test [2] is “Active”. Besides, the result in test [1] was inactive. The matching figures for `CCN(CC)Cc1nc(-c2ccc([N+](=O)[O-])cc2)no1`: “inactive” and “inactive”. The matching figures for `Clc1ccc(-c2noc(CN3CCSCC3)n2)cc1`: “Active” and “inactive”.

`OCCCc1nc(-c2ccc(Cl)cc2)no1` returned a half-inhibitory concentration (IC50) in test [4] of 41.2 µM. Turning to `FC(F)(F)c1nc(-c2ccc(Br)cc2)no1`, the result in test [1] was inactive. On to `OCC1CCN(Cc2nc(-c3ccc(Cl)cc3)no2)CC1`, for which, in test [2], the inhibition result was “Active”. Besides, the outcome in test [1] was inactive. Take `CN1CCN(Cc2nc(-c3ccc(Cl)cc3)no2)CC1`: the inhibition result in test [2] was “Active”. Also, the result in test [1] was inactive. In the case of `Cc1nc(-c2ccc(Cl)cc2)no1`, the outcome in test [1] was inactive. For `Clc1ccc(-c2noc(CCCN3CCCCC3)n2)cc1`, the inhibition entry in test [2] was “inactive”. In test [1], the outcome was inactive. `Clc1ccc(-c2noc(CN3CCCCC3)n2)cc1`: in test [2], the inhibition result is “Active”. For the same molecule, the result in test [1] was inactive.

In the case of `Clc1ccc(-c2noc(CN3CCOCC3)n2)cc1`, the inhibition result in test [2] is “Active”. The outcome in test [1] was inactive. Turning to `NC(=O)c1nc(-c2ccc(Br)cc2)no1`, the outcome in test [1] was inactive. With `BrCCCc1nc(-c2cccc(Br)c2)no1`, the outcome in test [1] was inactive. Regarding `Clc1ccc(-c2noc(CN3CCN(c4ccccc4)CC3)n2)cc1`, in test [2], the inhibition entry was “Active”. For the same molecule, in test [1], the result was inactive. Take `CN(C)Cc1nc(-c2ccc(Cl)cc2)no1`: the outcome in test [1] was inactive. Turning to `FC(F)(F)c1ccc(-c2noc(CCCBr)n2)cc1`, 3.9 µM corresponded to half-maximal inhibition in test [4] (IC50). In addition, in test [1], the result was inactive. As for `Clc1ccc(-c2noc(CNC3CCCCC3)n2)cc1`, the inhibition result in test [2] is “Active”. Further, the result in test [1] was inactive. The matching figures for `CN(C)Cc1nc(-c2ccc([N+](=O)[O-])cc2)no1`: “inactive” and “inactive”.

On to `Clc1ccc(-c2noc(CBr)n2)cc1`, for which the outcome in test [3] was Active. `OCCN1CCN(CCCc2nc(-c3ccccc3)no2)CC1`: the inhibition entry in test [2] was “inactive”. In addition, the outcome in test [1] was inactive. Consider `Clc1cccc(-c2noc(CN3CCCCC3)n2)c1`, for which the result in test [1] was inactive.

`CC(=O)OCCCc1nc(-c2ccc(Cl)cc2)no1` displayed an IC50 in test [4] of 21.2 µM. `ClCCCc1nc(-c2ccc(Br)cc2)no1`: the inhibition result in test [5], in test [6], in test [7] and in test [8] was “inactive” throughout. In test [4], this molecule gave an IC50 of 3.6 µM. The result in test [1] was inactive. For `Clc1ccc(-c2noc(CN3CCCC3)n2)cc1`, the inhibition result in test [2] was “Active”. Also, the outcome in test [1] was inactive.
